The source made the active and inactive calls. The calls are words filed in the database; no cut-off is given here.
Columns and labels:
[1] = target: DNA topoisomerase 2-alpha (Homo sapiens) (UniProt P11388); assay: Inhibition of recombinant human topoisomerase-2alpha assessed as reducton in relaxation of supercoiled pUC19 DNA at 50 to 100 uM after 30 mins by ethidium bromide staining-based gel electrophoresis assay
In short: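 Supercoiled pUC19 (100 ng) with 4 units recombinant human topo IIα (p170) in relaxation buffer, ± compound at 50 or 100 µM or m-AMSA control, 30 min at 37 °C; stopped with 1% SDS, proteinase K digested; products resolved by agarose gel, ethidium bromide stained, imaged under UV.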

[2] = tested on: HT-29; assay: Growth inhibition of human HT-29 cells after 48 hrs by sulforhodamine B dye-based spectrophotometric assay; assay type: functional; conditions: HT-29, 48 h
[3] = tested on: NCI/ADR-RES; assay: Growth inhibition of human NCI-ADR-RES cells after 48 hrs by sulforhodamine B dye-based spectrophotometric assay; assay type: functional
[4] = tested on: OVCAR-3; assay: Growth inhibition of human OVCAR3 cells after 48 hrs by sulforhodamine B dye-based spectrophotometric assay; assay type: functional; conditions: OVCAR-3, 48 h
[5] = tested on: U-251; assay: Growth inhibition of human U251 cells after 48 hrs by sulforhodamine B dye-based spectrophotometric assay; assay type: functional; conditions: U-251, 48 h
[6] = tested on: MCF7; assay: Growth inhibition of human MCF7 cells after 48 hrs by sulforhodamine B dye-based spectrophotometric assay; assay type: functional; conditions: MCF7, 48 h
[7] = tested on: 786-0; assay: Growth inhibition of human 786-0 cells after 48 hrs by sulforhodamine B dye-based spectrophotometric assay; assay type: functional; conditions: 786-0, 48 h
[8] = Growth inhibition of human HaCaT cells after 48 hrs by sulforhodamine B dye-based spectrophotometric assay; assay type: cell-based
[9] = tested on: K562; assay: Growth inhibition of human K562 cells after 48 hrs by sulforhodamine B dye-based spectrophotometric assay; assay type: functional; conditions: K562, 48 h
[10] = tested on: NCI-H460; assay: Growth inhibition of human NCI-H460 cells after 48 hrs by sulforhodamine B dye-based spectrophotometric assay; assay type: functional; conditions: NCI-H460, 48 h
[11] = tested on: HT-29; assay: Cell cycle arrest in human HT-29 cells assessed as accumulation at S phase at 10 uM after 24 hrs by propidium iodide staining-based flow cytometric method (reference value: 17.2 +/- 1.2%); assay type: functional
[12] = tested on: HT-29; assay: Cell cycle arrest in human HT-29 cells assessed as accumulation at sub-G1 phase at 10 uM after 24 hrs by propidium iodide staining-based flow cytometric method (reference value: 3.5 +/- 0.7%); assay type: functional
[13] = tested on: HT-29; assay: Induction of apoptosis in human HT-29 cells assessed as increase in cell subpopulation with phosphatidylserine externalization at 5 uM after 24 hrs by annexin-V-PE/7-AAD staining-based flow cytometry; assay type: functional
In short: (§1)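 HT-29 seeded 2×10^5 cells/well, 24 h; treated 24 h at 5–50 μM (vehicle DMSO 0.1%); trypsinized, 1×10^5 cells in PBS plus binding buffer with annexin-V-PE and 7-AAD, 20 min dark, room temperature; 5000 events per experiment by flow cytometry; mean ± SE, two independent experiments in triplicate; ANOVA/Tukey.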

[14] = tested on: HT-29; assay: Cell cycle arrest in human HT-29 cells assessed as accumulation at sub-G1 phase at 30 uM after 24 hrs by propidium iodide staining-based flow cytometric method (reference value: 3.5 +/- 0.7%); assay type: functional
[15] = tested on: HT-29; assay: Cell cycle arrest in human HT-29 cells assessed as accumulation at G2/M phase at 10 uM after 24 hrs by propidium iodide staining-based flow cytometric method (reference value: 32.5 +/- 2.3%); assay type: functional
[16] = tested on: Calf thymus DNA; assay: Binding affinity to calf thymus DNA assessed as hyperchromicity at 100 uM after 10 mins by UV-visible absorption assay relative to control; assay type: nucleic-acid assay; conditions: Bos taurus
In short: (§2)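 ctDNA in Tris-HCl (0.01 M, pH 7.6), sonicated 5 min; concentration from ε260 6600 M⁻¹ cm⁻¹, as base-pair equivalents. Ligand from 1 mM DMSO stock diluted in buffer (10–80 μM), titrated with increasing ctDNA, stirred 10 min at room temperature, UV-vis read in 1 cm quartz cuvette; hyperchromicity with 100 µM ctDNA versus free ligand; Kb by curve fitting.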

[17] = tested on: HT-29; assay: Cell cycle arrest in human HT-29 cells assessed as accumulation at G1 phase at 5 uM after 24 hrs by propidium iodide staining-based flow cytometric method (reference value: 46.1 +/- 2.1%); assay type: functional
[18] = tested on: Calf thymus DNA; assay: Binding affinity to calf thymus DNA at 15 uM by fluorescence spectra analysis; assay type: nucleic-acid assay; conditions: Bos taurus
In short: (§3)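 Fluorescence of 15 μM ligand in 0.01 M Tris, pH 7.6, 25 °C, 1 cm quartz cuvette; excitation 335 nm, emission 435 nm (spectra 370–700 nm); ctDNA (0–100 μM) added stepwise into the cell; quenching analysed by Stern-Volmer plot to give Ksv.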

[19] = tested on: HT-29; assay: Cell cycle arrest in human HT-29 cells assessed as accumulation at S phase at 30 uM after 24 hrs by propidium iodide staining-based flow cytometric method (reference value: 17.2 +/- 1.2%); assay type: functional
[20] = tested on: Calf thymus DNA; assay: Binding affinity to calf thymus DNA assessed as maximum absorption peak at 10 to 80 uM after 10 mins by UV-visible absorption assay (reference value: 334 nm); assay type: nucleic-acid assay; conditions: Bos taurus; in short: as §2
[21] = tested on: HT-29; assay: Cell cycle arrest in human HT-29 cells assessed as accumulation at G2/M phase at 30 uM after 24 hrs by propidium iodide staining-based flow cytometric method (reference value: 32.5 +/- 2.3%); assay type: functional
[22] = tested on: HT-29; assay: Induction of apoptosis in human HT-29 cells after 24 hrs by annexin-V-PE/7-AAD staining-based flow cytometry; assay type: functional, cell-based; in short: as §1
[23] = tested on: HT-29; assay: Cell cycle arrest in human HT-29 cells assessed as accumulation at S phase at 5 uM after 24 hrs by propidium iodide staining-based flow cytometric method (reference value: 17.2 +/- 1.2%); assay type: functional
[24] = tested on: Calf thymus DNA; assay: Binding affinity to calf thymus DNA by fluorescence spectra analysis; assay type: nucleic-acid assay; conditions: Bos taurus; in short: as §3
[25] = tested on: HT-29; assay: Cell cycle arrest in human HT-29 cells assessed as accumulation at G1 phase at 10 uM after 24 hrs by propidium iodide staining-based flow cytometric method (reference value: 46.1 +/- 2.1%); assay type: functional
[26] = tested on: HT-29; assay: Cell cycle arrest in human HT-29 cells assessed as accumulation at G2/M phase at 5 uM after 24 hrs by propidium iodide staining-based flow cytometric method (reference value: 32.5 +/- 2.3%); assay type: functional
[27] = tested on: HT-29; assay: Cell cycle arrest in human HT-29 cells assessed as accumulation at sub-G1 phase at 5 uM after 24 hrs by propidium iodide staining-based flow cytometric method (reference value: 3.5 +/- 0.7%); assay type: functional
[28] = tested on: HT-29; assay: Cell cycle arrest in human HT-29 cells assessed as accumulation at G1 phase at 30 uM after 24 hrs by propidium iodide staining-based flow cytometric method (reference value: 46.1 +/- 2.1%); assay type: functional
[29] = tested on: Calf thymus DNA; assay: Binding affinity to calf thymus DNA assessed as hyperchromicity after 10 mins by UV-visible absorption assay; assay type: nucleic-acid assay; conditions: Bos taurus; in short: as §2
[30] = tested on: HT-29; assay: Cell cycle arrest in human HT-29 cells assessed as accumulation at G1 phase at 1.25 nM after 24 hrs by propidium iodide staining-based flow cytometric method (reference value: 46.1 +/- 2.1%)
[31] = tested on: HT-29; assay: Cell cycle arrest in human HT-29 cells assessed as accumulation at G2/M phase at 1.25 nM after 24 hrs by propidium iodide staining-based flow cytometric method (reference value: 32.5 +/- 2.3%)
[32] = tested on: HT-29; assay: Cell cycle arrest in human HT-29 cells assessed as accumulation at S phase at 1.25 nM after 24 hrs by propidium iodide staining-based flow cytometric method (reference value: 17.2 +/- 1.2%)
[33] = tested on: HT-29; assay: Cell cycle arrest in human HT-29 cells assessed as accumulation at sub-G1 phase at 1.25 nM after 24 hrs by propidium iodide staining-based flow cytometric method (reference value: 3.5 +/- 0.7%)
[34] = Binding affinity to DNA (unknown origin)

DNA topoisomerase 2-alpha (Homo sapiens), sequence (P11388 whole entry): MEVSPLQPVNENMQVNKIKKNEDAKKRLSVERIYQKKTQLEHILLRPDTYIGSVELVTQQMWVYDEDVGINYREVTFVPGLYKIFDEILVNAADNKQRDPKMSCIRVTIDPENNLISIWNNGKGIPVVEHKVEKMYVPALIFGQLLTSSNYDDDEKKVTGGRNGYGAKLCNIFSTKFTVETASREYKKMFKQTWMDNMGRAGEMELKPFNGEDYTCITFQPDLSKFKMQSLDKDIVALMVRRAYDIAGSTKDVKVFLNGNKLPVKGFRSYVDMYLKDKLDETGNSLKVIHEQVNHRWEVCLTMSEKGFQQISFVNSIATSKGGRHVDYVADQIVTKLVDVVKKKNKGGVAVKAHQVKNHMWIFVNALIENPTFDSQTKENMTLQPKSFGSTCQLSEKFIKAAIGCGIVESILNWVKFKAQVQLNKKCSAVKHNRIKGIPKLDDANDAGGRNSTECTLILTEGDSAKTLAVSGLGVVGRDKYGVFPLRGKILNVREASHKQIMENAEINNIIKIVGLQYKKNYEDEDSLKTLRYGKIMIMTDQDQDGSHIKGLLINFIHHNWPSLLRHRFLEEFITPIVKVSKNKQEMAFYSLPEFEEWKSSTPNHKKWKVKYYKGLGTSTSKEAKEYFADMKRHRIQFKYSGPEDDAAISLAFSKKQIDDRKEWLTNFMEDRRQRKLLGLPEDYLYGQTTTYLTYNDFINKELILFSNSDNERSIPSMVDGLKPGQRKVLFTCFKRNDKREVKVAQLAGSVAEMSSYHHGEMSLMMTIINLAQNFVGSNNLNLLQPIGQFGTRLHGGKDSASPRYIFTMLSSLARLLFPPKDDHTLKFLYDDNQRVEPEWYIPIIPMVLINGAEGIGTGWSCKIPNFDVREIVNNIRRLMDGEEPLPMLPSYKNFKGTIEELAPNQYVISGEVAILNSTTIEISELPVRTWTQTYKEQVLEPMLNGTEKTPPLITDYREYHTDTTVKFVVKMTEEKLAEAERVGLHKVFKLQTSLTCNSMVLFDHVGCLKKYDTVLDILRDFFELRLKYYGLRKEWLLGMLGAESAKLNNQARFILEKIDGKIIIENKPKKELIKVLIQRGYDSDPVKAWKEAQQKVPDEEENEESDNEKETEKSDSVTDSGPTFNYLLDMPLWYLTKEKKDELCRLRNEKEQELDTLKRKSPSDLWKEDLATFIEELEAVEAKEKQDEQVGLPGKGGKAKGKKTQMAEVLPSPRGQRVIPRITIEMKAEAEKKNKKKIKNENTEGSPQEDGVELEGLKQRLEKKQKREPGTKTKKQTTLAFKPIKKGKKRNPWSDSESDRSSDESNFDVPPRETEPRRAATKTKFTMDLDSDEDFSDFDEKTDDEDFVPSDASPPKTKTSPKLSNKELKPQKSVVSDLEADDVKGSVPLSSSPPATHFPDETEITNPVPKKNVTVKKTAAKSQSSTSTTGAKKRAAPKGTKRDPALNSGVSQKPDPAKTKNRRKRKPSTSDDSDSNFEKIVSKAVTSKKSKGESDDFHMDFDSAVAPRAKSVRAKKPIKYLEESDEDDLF

COc1cc(NS(C)(=O)=O)ccc1Nc1c2ccccc2nc2ccccc12
inhibition [1]: Active

Cc1ccc(N2C(=O)CS/C2=N/N=C/c2c[nH]c3ccc(Br)cc23)cc1
GI50 [2]: > 100 µM
GI50 [3]: 64.6 µM
GI50 [4]: 98.5 µM
GI50 [5]: 54.7 µM
GI50 [6]: 59.5 µM
GI50 [7]: 39.9 µM
GI50 at 48 h [8]: 54 µM
GI50 [9]: 0.01 µM
GI50 [10]: 96.6 µM

S=C(N/N=C/c1c[nH]c2ccccc12)Nc1cccc2ccccc12
GI50 [2]: 0.01 µM
Activity [11]: 5.5%
Activity [12]: 1.6%
Activity [13]: 12.6%
Activity [14]: 4.8%
GI50 [3]: 6.48 µM
GI50 [4]: 0.21 µM
Activity [15]: 66.2%
GI50 [5]: 0.92 µM
GI50 [6]: 0.25 µM
Activity [16]: 13%
Activity [17]: 10.7%
GI50 [7]: 0.25 µM
Activity [18]: Active
Activity [19]: 7.3%
Activity [20]: 334 nm
GI50 at 48 h [8]: 0.59 µM
Activity [21]: 53.1%
GI50 [9]: 0.01 µM
Activity [22]: Dose-dependent effect
Activity [23]: 6.8%
KSV [24]: 1.19 ×10³ /M
Activity [25]: 26.7%
Activity [26]: 80.5%
Activity [27]: 2%
inhibition [1]: Active
Activity [28]: 34.9%
GI50 [10]: 0.38 µM
Kb [29]: 4.3 ×10⁴ /M

S=C(N/N=C/c1c[nH]c2ccc(Br)cc12)Nc1cccc2ccccc12
GI50 [2]: 6.56 µM
GI50 [3]: 6.18 µM
GI50 [4]: 1.6 µM
GI50 [5]: 7.32 µM
GI50 [6]: 0.95 µM
GI50 [7]: 6.56 µM
GI50 at 48 h [8]: 6.15 µM
GI50 [9]: 5.29 µM
GI50 [10]: 6.99 µM

COc1cc2c(c(OC)c1OC)-c1ccc(OC)c(=O)cc1[C@@H](NC(C)=O)CC2 [COLCHICINE]
Activity [30]: 14.6%
Activity [31]: 76%
Activity [32]: 5.9%
Activity [33]: 3.5%

COc1cccc2c1C(=O)c1c(O)c3c(c(O)c1C2=O)C[C@@](O)(C(=O)CO)C[C@@H]3O[C@H]1C[C@H](N)[C@H](O)[C@H](C)O1 [DOXORUBICIN]
GI50 [2]: 0.23 µM
GI50 [3]: 0.77 µM
GI50 [4]: 0.22 µM
GI50 [5]: 0.14 µM
GI50 [6]: 0.07 µM
GI50 [7]: 0.11 µM
GI50 at 48 h [8]: 0.2 µM
GI50 [9]: 0.93 µM
GI50 [10]: 0.09 µM

O=C1CS/C(=N/N=C/c2c[nH]c3ccccc23)N1c1cccc2ccccc12
GI50 [2]: 96.9 µM
GI50 [3]: 38.6 µM
GI50 [4]: 25.7 µM
GI50 [5]: 72.5 µM
GI50 [6]: 34.9 µM
GI50 [7]: 62.1 µM
GI50 at 48 h [8]: 63 µM
GI50 [9]: > 100 µM
GI50 [10]: > 100 µM

S=C(N/N=C/c1c2ccccc2nc2ccccc12)Nc1cccc2ccccc12
Kb [34]: 8.47 ×10⁵ /M

S=C(NCCc1ccccc1)N/N=C/c1c[nH]c2ccc(Br)cc12
GI50 [2]: 7.87 µM
GI50 [3]: 7.14 µM
GI50 [4]: 8.22 µM
GI50 [5]: 7.49 µM
GI50 [6]: 6.81 µM
GI50 [7]: 7.58 µM
GI50 at 48 h [8]: 7.85 µM
GI50 [9]: 2.12 µM
GI50 [10]: 8.48 µM

S=C(NCCc1ccccc1)N/N=C/c1c[nH]c2ccccc12
GI50 [2]: > 100 µM
GI50 [3]: 38.7 µM
GI50 [4]: > 100 µM
GI50 [5]: 77.9 µM
GI50 [6]: 15.5 µM
GI50 [7]: 76.3 µM
GI50 at 48 h [8]: > 100 µM
GI50 [9]: 0.17 µM
GI50 [10]: > 100 µM

Cc1ccc(NC(=S)N/N=C/c2c[nH]c3ccccc23)cc1
GI50 [2]: 1.45 µM
GI50 [3]: 1.46 µM
GI50 [4]: 3.88 µM
GI50 [5]: 8.11 µM
GI50 [6]: 2.52 µM
GI50 [7]: 3.99 µM
GI50 at 48 h [8]: 0.99 µM
GI50 [9]: 0.16 µM
GI50 [10]: 11.7 µM

O=C1CS/C(=N/N=C/c2c[nH]c3ccc(Br)cc23)N1c1cccc2ccccc12
GI50 [2]: 27.3 µM
GI50 [3]: 12.4 µM
GI50 [4]: 5.12 µM
GI50 [5]: 48.8 µM
GI50 [6]: 6.06 µM
GI50 [7]: 29.1 µM
GI50 at 48 h [8]: 6.23 µM
GI50 [9]: > 100 µM
GI50 [10]: > 100 µM

Cc1ccc(N2C(=O)CS/C2=N/N=C/c2c[nH]c3ccccc23)cc1
GI50 [2]: > 100 µM
GI50 [3]: > 100 µM
GI50 [4]: > 100 µM
GI50 [5]: 90.2 µM
GI50 [6]: > 100 µM
GI50 [7]: 79.1 µM
GI50 at 48 h [8]: > 100 µM
GI50 [9]: > 100 µM
GI50 [10]: > 100 µM

From ChEMBL document CHEMBL4138095, “Thiosemicarbazones and 4-thiazolidinones indole-based derivatives: Synthesis, evaluation of antiproliferative activity, cell death mechanisms and topoisomerase inhibition assay” (Eur J Med Chem, 2017)
